This is an account of results in ChEMBL document CHEMBL2396634, “An effective prodrug strategy to selectively enhance ocular exposure of a cannabinoid receptor (CB1/2) agonist” (J Med Chem, 2013).

In brackets after ≈: the same amount, converted by molar mass.

For data set [1], the system named is Plasma. The data set can be described thus: (§1) AUC in Brown Norway rat plasma administered topically after 3 hrs. The class given is ADME, cell-free. Set-up: time < 3 hr; concentration or dose not given beside the values. Conditions: topical_or_ocular, 3 h, BLD = below limit of detection; call rule not given here. In outline:
(§2)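 Adult male Brown Norway rats (200−250 g) received a single topical 4 μL dose of 0.1% solution to each eye (5% cremaphor EL, 0.78% NaCl, 0.1% Na3PO4 in sterile water, pH 6.8). Composite design, three animals per group, sampled at 0.25, 1 and 3 h. Plasma taken by cardiac puncture. Eyes enucleated and PBS-rinsed, tissues dissected and homogenized. Parent drug measured by LC/MS/MS. AUC over 0−3 h.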

Data set [2] is described as follows: Aqueous solubility of the compound at pH 6.8. The class given is physicochemical.
Data set [3] is described as follows: AUC in Brown Norway rat iris and ciliary body administered topically after 3 hrs. The class given is ADME, tissue-based. Set-up: time < 3 hr; concentration or dose not given beside the values. To be noted: topical or ocular. In outline: as §2
The nature of data set [4]: as §1. Conditions: Brown Norway, topical or ocular. The data set is classed as ADME, cell-free. Also noted: time < 3 hr; concentration or dose not given beside the values. In outline:
as §2

Data set [5] concerns Iris and ciliary body (Rattus norvegicus). In words: AUC in Brown Norway rat iris and ciliary body administered topically after 3 hrs. To be noted: in vivo, topical_or_ocular, BLD = below limit of detection.
The nature of data set [6]: Cmax in Brown Norway rat iris administered topically. The data set is classed as ADME, tissue-based. To be noted: topical or ocular. In outline: (§3)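 Male Brown Norway rats, 200−250 g, dosed once topically with 4 μL of a 0.02% clinical formulation per eye. Composite design with 3 animals per time point. Cornea, aqueous humor, iris/ciliary body and plasma collected at 0 (untreated), 0.083, 0.25, 0.5, 1, 3, 6 and 24 h. Eyes rinsed in PBS after enucleation.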

Data set [7] can be described thus: Tmax in Brown Norway rat iris administered topically. The data set is classed as ADME, tissue-based. To be noted: topical or ocular. In outline:
as §3

Data set [8] can be described thus: AUC (0 to last) in Brown Norway rat cornea administered topically. The data set is classed as ADME, tissue-based. Set-up: time 0 - last. To be noted: topical or ocular. In outline: as §3
A short description of data set [9]: Drug uptake in Brown Norway rat ciliary body administered topically after 3 hrs. The data set is classed as ADME, tissue-based. To be noted: in vivo, topical_or_ocular. In outline: (§4)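 Abbreviated ocular PK in male Brown Norway rats, 200−250 g. Single topical 4 μL dose per eye of 0.1% solution in 5% cremaphor EL, 0.78% NaCl, 0.1% Na3PO4, water, pH 6.8. Three animals per group, sampled at 0.25, 1 and 3 h. Tissues homogenized in PBS with 10% acetonitrile.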

A short description of data set [10]: Tmax in Brown Norway rat cornea administered topically. Conditions: topical or ocular. The class given is ADME, tissue-based. In outline:
as §3

Data set [11] in a line: AUC (0 to last) in Brown Norway rat aqueous humor administered topically. Also noted: time 0 - last. The class given is ADME. Conditions: topical or ocular. In outline:
as §3

Data set [12] can be described thus: Drug uptake in Brown Norway rat iris administered topically after 1 hr. The class given is ADME, tissue-based. To be noted: in vivo, topical_or_ocular. In outline: as §4
Data set [13] can be described thus: Drug uptake in Brown Norway rat ciliary body administered topically after 1 hr. The data set is classed as ADME, tissue-based. To be noted: in vivo, topical_or_ocular. In outline:
as §4

The nature of data set [14]: Drug uptake in Brown Norway rat cornea administered topically after 3 hrs. The data set is classed as ADME, tissue-based. To be noted: in vivo, topical_or_ocular. In outline:
as §4

A short description of data set [15]: Drug uptake in Brown Norway rat aqueous humor administered topically after 3 hrs. The class given is ADME, tissue-based, Aqueous humor of eyeball. To be noted: in vivo, topical_or_ocular. In outline: as §4
A short description of data set [16]: Cmax in Brown Norway rat aqueous humor administered topically. The data set is classed as ADME, tissue-based, Aqueous humor of eyeball. To be noted: topical or ocular. In outline:
as §3

A short description of data set [17]: Drug uptake in Brown Norway rat iris administered topically after 3 hrs. To be noted: in vivo, topical_or_ocular. The class given is ADME, tissue-based. In outline:
as §4

For data set [18], the system named is Plasma. The data set can be described thus: Drug uptake in Brown Norway rat plasma administered topically after 3 hrs. The data set is classed as ADME, cell-free. To be noted: topical_or_ocular. In outline: as §4
The target of another data set is Cannabinoid receptor 1 (Homo sapiens, UniProt P21554). The data set can be described thus: Agonist activity at CB1 receptor (unknown origin).
A short description of data set [19]: Cmax in Brown Norway rat plasma administered topically. The data set is classed as ADME, cell-free. To be noted: topical or ocular. In outline:
as §3

Data set [20] can be described thus: Tmax in Brown Norway rat plasma administered topically. The class given is ADME, cell-free. Conditions: topical or ocular. In outline:
as §3

The nature of data set [21]: Tmax in Brown Norway rat aqueous humor administered topically. To be noted: topical or ocular. The class given is ADME, tissue-based, Aqueous humor of eyeball. In outline:
as §3

The next data set deals with Cannabinoid receptor 2 (Homo sapiens, UniProt P34972). The data set can be described thus: Agonist activity at CB2 receptor (unknown origin).
Data set [22] can be described thus: Cmax in Brown Norway rat cornea administered topically. The data set is classed as ADME, tissue-based. Conditions: topical or ocular. In outline:
as §3

Cannabinoid receptor 1, sequence (P21554 whole entry): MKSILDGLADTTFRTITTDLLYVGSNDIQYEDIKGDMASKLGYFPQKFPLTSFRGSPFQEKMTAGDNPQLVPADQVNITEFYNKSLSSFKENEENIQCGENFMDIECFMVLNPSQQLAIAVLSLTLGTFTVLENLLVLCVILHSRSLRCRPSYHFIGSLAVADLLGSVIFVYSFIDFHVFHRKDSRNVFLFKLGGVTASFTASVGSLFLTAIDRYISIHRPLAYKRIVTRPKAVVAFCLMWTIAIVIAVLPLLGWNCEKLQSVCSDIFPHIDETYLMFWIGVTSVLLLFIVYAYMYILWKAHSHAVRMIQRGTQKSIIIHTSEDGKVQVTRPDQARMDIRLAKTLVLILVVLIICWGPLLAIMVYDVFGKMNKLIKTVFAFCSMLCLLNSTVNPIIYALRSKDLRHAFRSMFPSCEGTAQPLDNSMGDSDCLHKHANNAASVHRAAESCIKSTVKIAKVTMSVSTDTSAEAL
Cannabinoid receptor 2, sequence (P34972 whole entry): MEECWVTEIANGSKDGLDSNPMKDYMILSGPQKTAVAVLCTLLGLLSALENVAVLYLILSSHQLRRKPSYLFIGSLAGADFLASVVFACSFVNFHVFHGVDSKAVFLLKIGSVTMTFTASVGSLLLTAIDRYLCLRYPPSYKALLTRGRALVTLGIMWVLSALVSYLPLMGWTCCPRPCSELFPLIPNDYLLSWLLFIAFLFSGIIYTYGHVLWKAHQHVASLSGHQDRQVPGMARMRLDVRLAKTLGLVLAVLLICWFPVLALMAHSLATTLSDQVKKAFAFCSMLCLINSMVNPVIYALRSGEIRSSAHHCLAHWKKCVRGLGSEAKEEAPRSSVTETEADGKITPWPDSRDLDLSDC

`CCOC(=O)c1c(C)cc2nc(COC(=O)NCCOC(=O)[C@H](NC(=O)[C@@H](N)C(C)C)C(C)C)n(-c3ccccc3S(=O)(=O)NC)c(=O)c2c1C`: the AUC entry in the data set with Plasma [1] is “BLD”. For the same compound, the solubility result in data set [2] (buffer) is “soluble”. This compound also had an AUC at 3 h in [3] of 104 nM·h.
Consider `CCOC(=O)c1c(C)cc2nc(COC(=O)NCCOC(=O)[C@H](N)c3ccccc3Cl)n(-c3ccccc3S(=O)(=O)NC)c(=O)c2c1C`, for which the AUC at 3 h in data set [4] worked out at 3.6 nM·h. Moreover, the exposure (AUC) result in [5] was “BLD”. In data set [2] (buffer), the solubility entry is recorded as “soluble”.
For the compound `CCOC(=O)c1c(C)cc2nc(COC(=O)NCCOC(=O)[C@@H](NC(=O)[C@H](N)C(C)C)C(C)C)n(-c3ccccc3S(=O)(=O)NC)c(=O)c2c1C`, the solubility entry in data set [2] (buffer) is reported as “soluble”.
In the case of `CCOC(=O)c1c(C)cc2nc(COC(=O)NCCOC(=O)CN)n(-c3ccccc3S(=O)(=O)NC)c(=O)c2c1C`, the AUC at 3 h came out at 3.9 nM·h in data set [4] and 17.4 nM·h in data set [3]. Further, the solubility result in [2] (buffer) is “soluble”.
For the compound `CCOC(=O)c1c(C)cc2nc(COC(=O)NCCOC(=O)c3cn4ccccc4n3)n(-c3ccccc3S(=O)(=O)NC)c(=O)c2c1C`, the AUC entry (with Plasma [1]; in data set [5]) was “BLD” in each case. In data set [2] (buffer), the solubility result is listed as “soluble”.
Regarding `CCOC(=O)c1c(C)cc2nc(COC(=O)NCCOP(=O)(O)O)n(-c3ccccc3S(=O)(=O)NC)c(=O)c2c1C`, the AUC at 3 h stood at 10 nM·h in data set [4] and 17 nM·h in data set [3]. In [2] (buffer), the solubility result is “soluble”.
In the case of `CCOC(=O)c1c(C)cc2nc(COC(=O)NCCOC(=O)CCN)n(-c3ccccc3S(=O)(=O)NC)c(=O)c2c1C`, the AUC result (with Plasma [1]; in [5]) was “BLD” each time. For the same compound, in data set [2] (buffer), the solubility entry is listed as “soluble”.
As for `CCOC(=O)c1c(C)cc2nc(COC(=O)NCCOC(=O)[C@@H](N)C(C)C)n(-c3ccccc3S(=O)(=O)NC)c(=O)c2c1C`, the AUC at 3 h turned out to be 20 nM·h in data set [4] and 40 nM·h in [3]. In data set [2] (buffer), the solubility result is “soluble”.
Take `CCOC(=O)c1c(C)cc2nc(COC(=O)NCCO)n(-c3ccccc3S(=O)(=O)NC)c(=O)c2c1C` [SAD448]: the Cmax in [6] was 0.018 µM; in data set [16], 0.082 µM; in data set [19] it was 0.009 µM; in data set [22], 0.05 µM. Also, the Tmax in data set [7], in data set [10], in data set [20] and in data set [21] was 4.98 min each time. The compound further returned an AUC at 3 h in data set [4] of 14 nM·h. The AUC(0-t) in data set [8] was 43 nM·h; in data set [11], 50 nM·h. For the same compound, the AUC entry in [5] is on record as “BLD”. For the same compound, the Drug uptake entry in [9], in [12], in data set [13], in data set [14], in data set [15] and in data set [17] was “Not Active” in each case. Besides, the Drug uptake entry with Plasma [18] is listed as “Not Active”. Also, the solubility in data set [2] (aqueous medium, read-out: solubility) came out at 340 µM (≈ 181 µg/mL). The values for the IC50 at Cannabinoid receptor 1 and on Cannabinoid receptor 2 were 0.094 µM and 0.0035 µM, respectively.
With `CCOC(=O)c1c(C)cc2nc(COC(=O)NCCOC(=O)CN3CCCCC3)n(-c3ccccc3S(=O)(=O)NC)c(=O)c2c1C`, the AUC entry in the data set with Plasma [1] is “BLD”. Further, the solubility entry in data set [2] (buffer) is recorded as “soluble”. The compound also showed an AUC at 3 h in [3] of 321 nM·h.
With `CCOC(=O)c1c(C)cc2nc(COC(=O)NCCOC(=O)C3CCCCN3)n(-c3ccccc3S(=O)(=O)NC)c(=O)c2c1C` (stereo not drawn), the AUC at 3 h turned out to be 11.8 nM·h in data set [4] and 36.7 nM·h in data set [3]. In addition, in [2] (buffer), the solubility result is on record as “soluble”.
As to `CCOC(=O)c1c(C)cc2nc(COC(=O)NCCOC(=O)c3cccnc3)n(-c3ccccc3S(=O)(=O)NC)c(=O)c2c1C`, in the data set on Plasma [1], the AUC result was “BLD”. Also, in data set [2] (buffer), the solubility result was “soluble”. In data set [3], this compound gave an AUC at 3 h of 213 nM·h.

As usually defined, the AUC is concentration integrated over time. In general, solubility refers to how much of the substance goes into solution per volume. The term Cmax denotes the peak of the concentration-time curve. For orientation: Tmax means the time at which the peak concentration occurs. One may read the AUC(0-t) as the area under the concentration-time curve up to a stated or last time point. What is called IC50 is the concentration that gives 50% inhibition.
